{"data": "Published values of several laboratories", "target": "Mitogen-activated protein kinase kinase kinase 14 (MAP3K14, Homo sapiens, UniProt Q99558)", "note": "Lines come from different studies, so protocols differ."}
{"SMILES": "CC(C)(C)c1cc(C=C(C#N)C#N)cc(Br)c1O", "assay": "enzyme activity, inhibitor", "setting": "0.5 µM", "measurement": "remaining activity", "value": "97.3%"}
{"SMILES": "N#CC1(c2ccccn2)CCN(Cc2cc(C(=O)O)c(=O)n3ccccc23)CC1", "assay": "cell-free assay, competition with immobilised ligand", "setting": "1 µM", "measurement": "remaining binding", "value": "73%"}
{"SMILES": "O=c1[nH]c2ccccc2n1C1CCN(Cc2ccc(-c3[nH]c4cc5ncnc5cc4nc3-c3ccccc3)cc2)CC1", "assay": "cell-free assay", "setting": "0.5 µM", "measurement": "remaining signal", "value": "96.8%"}
{"SMILES": "Cn1cc(-c2cccc(N3CCc4c(sc5c4CC(C)(C)C5)C3=O)c2CO)cc(Nc2ccncn2)c1=O", "assay": "enzyme activity, inhibitor", "setting": "1 µM", "measurement": "inhibition", "value": "-3%"}
{"SMILES": "Nc1ncc(-c2nc(N3CCOCC3)nc(N3CCOCC3)n2)c(C(F)F)n1", "assay": "binding, competition with immobilised ligand", "setting": "10 µM", "measurement": "remaining binding", "value": "70%"}
{"SMILES": "Cn1cc(-c2cc(F)cc(N3CCn4c(cc5c4CCCC5)C3=O)c2CO)cc(Nc2ccc(N3CCN(C4COC4)CC3)cn2)c1=O", "assay": "enzyme activity, inhibitor", "setting": "0.1 µM", "measurement": "inhibition", "value": "6%"}
{"SMILES": "COc1ncccc1-c1cnn2ccc(N3CCN(C(=O)OC(C)C)CC3)nc12", "assay": "binding, competition with immobilised ligand", "setting": "1 µM", "measurement": "remaining binding", "value": "100%"}
{"SMILES": "Cn1cncc1[C@](O)(COc1ccc(C#N)cc1-c1ccc(OC(F)(F)F)cc1)c1ccc(C#N)cc1", "assay": "cell-free assay, competition with immobilised ligand", "setting": "1 µM", "measurement": "remaining binding", "value": "88%"}
